The source made the active and inactive calls.
Key:
NHDF [1] = test: Induction of DNA DSB repair in gamma irradiated human NHDF at 4 mM preincubated for 15 mins followed by gamma irradiation measured after 60 to 120 mins by neutral comet assay; type: functional, cell-based
MCF7 [2] = test: Reduction of DNA DSB repair in gamma irradiated human MCF7 cells at 4 mM preincubated for 15 mins followed by gamma irradiation measured after 60 to 120 mins by neutral comet assay; type: functional, cell-based
[3] = Prodrug conversion in human MCF7 cell supernatants assessed as ALP-mediated WR-1065 formation at 4 mM after 20 to 75 mins by LC-MS/MS analysis; type: ADME, cell-based; settings: mcf7, 4000 µM
[4] = Prodrug conversion in human NHDF cells assessed as ALP-mediated WR-1065 formation at 4 mM after 20 to 75 mins by LC-MS/MS analysis; type: ADME, cell-based; settings: 4000 µM
[5] = Prodrug conversion in human MCF7 cells assessed as ALP-mediated WR-1065 formation at 4 mM after 20 to 75 mins by LC-MS/MS analysis; type: ADME, cell-based; settings: mcf7, 4000 µM
MCF7 [6] = test: Induction of DNA damage in gamma irradiated human MCF7 cells assessed as increase in median number of […]/53BP1 foci per nucleus at 4 mM preincubated for 15 mins followed by gamma irradiation measured after 60 to 120 mins by confocal fluorescence microscopic analysis; type: functional, cell-based
Summary of the method: (§1)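 NHDF fibroblasts or MCF7 cells, with or without 4 mM amifostine added 15 min before 1 Gy γ-irradiation. Sampled at 5, 60 and 120 min post-irradiation and fixed in paraformaldehyde to keep nuclei 3D-intact. γH2AX and 53BP1 were immunodetected and imaged by high-resolution confocal microscopy. A DSB was scored only as a γH2AX focus colocalizing with 53BP1 above a minimum size set for each time point. Read-out: median foci per nucleus.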

NHDF [7] = test: Induction of DNA DSB repair in gamma irradiated human NHDF assessed as median number of […]/53BP1 foci per nucleus preincubated for 15 mins followed by gamma irradiation measured after 120 mins by confocal fluorescence microscopic analysis relative to control; type: functional, cell-based; summary of the method: as §1
[8] = Ratio of prodrug conversion in human NHDF assessed as ALP-mediated WR-1065 formation at 20 mins to prodrug conversion in human MCF7 cells assessed as ALP-mediated WR-1065 formation at 20 mins; type: ADME, cell-based; settings: mcf7, 20 min
[9] = Ratio of prodrug conversion in human NHDF supernatants assessed as ALP-mediated WR-1065 formation at 20 mins to prodrug conversion in human MCF7 cell supernatants assessed as ALP-mediated WR-1065 formation at 20 mins; type: ADME, cell-based; settings: mcf7, 20 min
[10] = Ratio of prodrug conversion in human NHDF assessed as ALP-mediated WR-1065 formation at 75 mins to prodrug conversion in human MCF7 cells assessed as ALP-mediated WR-1065 formation at 75 mins; type: ADME, cell-based; settings: mcf7, 1.25 h
[11] = Ratio of prodrug conversion in human NHDF supernatants assessed as ALP-mediated WR-1065 formation at 75 mins to prodrug conversion in human MCF7 cell supernatants assessed as ALP-mediated WR-1065 formation at 75 mins; type: ADME, cell-based; settings: mcf7, 1.25 h
NHDF [12] = test: Protection against DNA damage in gamma irradiated human NHDF assessed as decrease in median number of gammaH2AX/53BP1 foci per nucleus at 4 mM preincubated for 15 mins followed by gamma irradiation measured after 5 mins by confocal fluorescence microscopic analysis relative to control; type: functional; design: scale not given: the % may be the effect or the level left; summary of the method: as §1
NHDF [13] = test: Protection against DNA damage in gamma irradiated human NHDF assessed as decrease in median number of gammaH2AX/53BP1 foci per nucleus at 4 mM preincubated for 15 mins followed by gamma irradiation measured after 60 mins by confocal fluorescence microscopic analysis relative to control; type: functional; design: scale not given: the % may be the effect or the level left; summary of the method: as §1
NHDF [14] = test: Induction of DNA DSB repair in gamma irradiated human NHDF assessed as decrease in median number of […]/53BP1 foci per nucleus at 4 mM preincubated for 15 mins followed by gamma irradiation measured after 60 mins by confocal fluorescence microscopic analysis relative to 5 mins postirradiation; type: functional; design: scale not given: the % may be the effect or the level left
Summary of the method: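 NHDF fibroblasts, with or without 4 mM amifostine 15 min before 1 Gy γ-rays, fixed in paraformaldehyde (3D-preserved). γH2AX foci colocalizing with 53BP1 and above a size threshold set per time point were counted by high-resolution confocal microscopy. Repair efficiency was taken as the median DSBs per nucleus at 5 min minus that at 60 min post-irradiation.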

MCF7 [15] = test: Reduction of DNA DSB repair in gamma irradiated human MCF7 cells assessed as median number of […]/53BP1 foci per nucleus at 4 mM preincubated for 15 mins followed by gamma irradiation measured after 60 mins by confocal fluorescence microscopic analysis relative to control; type: functional; design: scale not given: the % may be the effect or the level left; summary of the method: as §1
NHDF [16] = test: Protection against DNA damage in gamma irradiated human NHDF assessed as decrease in double strand breakage of DNA at 4 mM preincubated for 15 mins followed by gamma irradiation measured after 5 mins by neutral comet assay; type: functional, cell-based
MCF7 [17] = test: Induction of DNA damage in gamma irradiated human MCF7 cells assessed as median number of […]/53BP1 foci per nucleus at 4 mM preincubated for 15 mins followed by gamma irradiation measured after 60 mins by confocal fluorescence microscopic analysis relative to control
NHDF [18] = test: Induction of DNA DSB repair in gamma irradiated human NHDF assessed as median number of […]/53BP1 foci per nucleus at 4 mM preincubated for 15 mins followed by gamma irradiation measured after 60 mins by confocal fluorescence microscopic analysis relative to control; type: functional
Summary of the method: (§2)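 Cells received 4 mM drug 15 min before 1 Gy γ-irradiation and were sampled at 5, 60 and 120 min post-irradiation. They were fixed in paraformaldehyde to keep nuclei in 3D and immunostained for γH2AX and 53BP1. Imaging used high-resolution confocal microscopy. A DSB was scored only where a γH2AX focus colocalized with 53BP1 and met a minimum size set separately for each time point. The read-out was median foci per nucleus against untreated irradiated cells.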

NHDF [19] = test: Drug uptake in human NHDF at 4 mM after 20 to 75 mins by LC-MS/MS analysis; type: ADME, cell-based; settings: 4000 µM
MCF7 [20] = test: Drug uptake in human MCF7 cells at 4 mM after 20 to 75 mins by LC-MS/MS analysis; type: ADME, cell-based; settings: mcf7, 4000 µM
MCF7 [21] = test: Decrease in median number of […]/53BP1 foci per nucleus in gamma irradiated human MCF7 cells at 4 mM preincubated for 15 mins followed by gamma irradiation measured after 5 mins by confocal fluorescence microscopic analysis relative to control; type: functional; design: scale not given: the % may be the effect or the level left; summary of the method: as §2
MCF7 [22] = test: Decrease in median number of […]/53BP1 foci per nucleus in gamma irradiated human MCF7 cells at 4 mM preincubated for 15 mins followed by gamma irradiation measured after 60 mins by confocal fluorescence microscopic analysis relative to control; type: functional; design: scale not given: the % may be the effect or the level left; summary of the method: as §2
MCF7 [23] = test: Induction of DNA damage in gamma irradiated human MCF7 cells assessed as increase in double strand breakage of DNA at 4 mM preincubated for 15 mins followed by gamma irradiation measured after 5 mins by neutral comet assay; type: functional, cell-based

In the case of `NCCCNCCSP(=O)(O)O` [AMIFOSTINE], the Activity (NHDF [1]) is reported as “Active”, the Activity (MCF7 [2]) is reported as “Active” and the Drug metabolism [3] is reported as “metabolite_detected”. For the same compound, the Drug metabolism [4] was “metabolite_detected”, the Drug metabolism [5] was “metabolite_detected” and the Activity (MCF7 [6]) was “Active”. For the same compound, the Activity (NHDF [7]) was “Active”, the Ratio [8] was 2.56 and the Ratio [9] was 1.62. For the same compound, the Ratio [10] was 1.47, the Ratio [11] was 2.17 and the Activity (NHDF [12]) was 75.8%. For the same compound, the Activity (NHDF [13]) was 61.9%, the Activity (NHDF [14]) was 10% and the Activity (MCF7 [15]) was 20.7%. The Activity (NHDF [16]) was “Active” and the Activity (MCF7 [17]) was 137.5%.

In the case of `NCCCNCCS` [WR-1065], the Activity (NHDF [1]) is reported as “Active”, the Activity (MCF7 [2]) is reported as “Active” and the Activity (NHDF [18]) is reported as 17.7%. The Drug uptake (NHDF [19]) was greater than 90%, the Drug uptake (MCF7 [20]) was greater than 90% and the Activity (NHDF [12]) was 65.2%. It also gave an Activity (NHDF [13]) of 50%, an Activity (MCF7 [21]) of 75% and an Activity (MCF7 [22]) of 82.9%. For the same compound, the Activity (NHDF [16]) was “Active” and the Activity (MCF7 [23]) was “inactive”.

Source: ChEMBL document CHEMBL3804829, “Two New Faces of Amifostine: Protector from DNA Damage in Normal Cells and Inhibitor of DNA Repair in Cancer Cells” (J Med Chem, 2016)
